ARFGAP1 inhibitor: inhibitors of rat ARFGAP1 GAP activity, primary screen, biochemical, fluorescence polarization, GDP tracer; 0.26% of 360,000 active; AID 651572, 2012; ADP-ribosylation factor GTPase-activating protein 1 (Rattus norvegicus), Q62848; inhibition, % at 16.5 µM; Arfgap1-stimulated ARF1 GTP hydrolysis, GDP FP detection;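 active = inhibition above a per-plate limit, mean inhibition of low control wells plus 3 SD, cut at about 25% in these data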
Target sequence (Q62848 1-136 limits assumed): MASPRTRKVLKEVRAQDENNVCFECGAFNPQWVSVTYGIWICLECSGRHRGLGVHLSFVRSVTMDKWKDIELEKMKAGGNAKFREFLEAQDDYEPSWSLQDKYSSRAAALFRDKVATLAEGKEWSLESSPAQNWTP
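Material: truncated rat Arfgap1 GAP domain; Incubation: compound-enzyme preincubation 20 min, reaction 120 min, detection 60 min, 25 °C; Read-out: percent inhibition of Arfgap1-stimulated GTP hydrolysis; Technique: FP, GDP Alexa 633 tracer displaced from anti-GDP antibody, 620/688 nm; Controls: No-Arfgap1 wells (100%) versus DMSO full-reaction wells (0%); Replication: single well per compound.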
ZTA counter: blocks Epstein-Barr virus ZTA, an EBNA-1 counter-screen; P03206; inhibition, % at 11 µM; 0.15% of 320,000 active; ZTA-DNA binding, fluorescence polarization; in the data active = inhibition above about 33%
Target sequence (P03206 whole entry, looked up): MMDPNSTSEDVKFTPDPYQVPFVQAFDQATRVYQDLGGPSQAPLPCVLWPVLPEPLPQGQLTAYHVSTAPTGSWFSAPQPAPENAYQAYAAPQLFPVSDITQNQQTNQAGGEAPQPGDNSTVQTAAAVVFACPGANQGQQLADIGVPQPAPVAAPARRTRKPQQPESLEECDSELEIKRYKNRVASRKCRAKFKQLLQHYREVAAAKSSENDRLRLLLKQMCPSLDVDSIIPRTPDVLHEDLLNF
ASAP1 GAP inh: inhibitors of human ASAP1 ArfGAP activity, primary screen, biochemical, fluorescence polarization | Arf-GAP with SH3 domain, ANK repeat and PH domain-containing protein 1 (Homo sapiens), … | ASAP1-stimulated ARF1 GTP hydrolysis, GDP FP detection | inhibition, % at 16.5 µM | 0.19% of 360,000 active | AID 624377, 2012; in the data active = inhibition above about 25%
EBNA-1 inhibitor: EBNA-1 DNA-binding inhibitors, primary screen, biochemical, fluorescence polarization | inhibition, % at 14.8 µM | 0.34% of 300,000 active; in the data active = inhibition above about 28%
Zta DNA confirm: EBV Zta binding to ZRE DNA, inhibitors, confirmation, biochemical, fluorescence polarization, triplicate | inhibition, % at 11.1 µM | 30% of 320 active | shares compounds with ZTA counter;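 active = mean inhibition across triplicate runs above the hit threshold derived for the original primary screen, cut at about 33% in these data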
EBNA-1 counter: EBNA-1 DNA-binding inhibition, counter-screen for ZTA inhibitor project, biochemical, fluorescence polarization; shares compounds with ZTA counter; inhibition, % at 14.8 µM; 320 tested, under 10 active; AID 2362, 2010; call rule not given here
Of the large screens only hits and unclear results are named; the others gave an inactive call (follow-up assays come after a bar, where shown); ! = a repeat was not active. A selection: hits, their analogues and other compounds. The true share with any hit is near 0.75%.

Clc1ccc(OCCSc2ncccn2)c(Br)c1	ZTA counter 106 | Zta DNA confirm inactive | EBNA-1 counter inactive
CS(=O)(=O)c1ccc2nc(NC(=O)c3ccc(NS(=O)(=O)c4ccc(F)c(F)c4)cc3)sc2c1	ZTA counter 87 | Zta DNA confirm 39 | EBNA-1 counter inactive
CCCCC1CCCOC(C(=O)NCCNCCO)(C(F)(F)F)C1 (configuration not stated)	none
Nc1cc(=O)n(Cc2ccccc2)c(N)c1C(=O)NCc1ccccc1	none (no result: ZTA counter, EBNA-1 inhibitor)
CCCOc1ccc(-c2csc3ncn(Cc4ccc(C(=O)O)cc4)c(=O)c23)cc1	ZTA counter 43 | Zta DNA confirm inactive | EBNA-1 counter inactive
COc1ccc(NC(=O)Nc2ccc3c(c2)C(=O)N([C@H](C)CO)C[C@H](C)[C@H](CN(C)C)OCCCC[C@@H](C)O3)cc1	none (no result: ZTA counter, EBNA-1 inhibitor)
O=C(O)CCn1cc(/C=C/C(=O)c2ccc(Cl)cc2)c(-c2ccc(Br)cc2)n1	ZTA counter 45 | Zta DNA confirm inactive | EBNA-1 counter inactive
CCN(CC(=O)Nc1ccccc1C(F)(F)F)C(=O)c1cc(-c2ccccc2)nn1-c1ccccc1	none
CCOC(=O)c1c(CSc2ccc(CC)cc2)oc2ccc(O)c(CN(C)C)c12	ZTA counter 34 | Zta DNA confirm inactive | EBNA-1 counter inactive
C[C@H](CO)N1C[C@H](C)[C@H](CN(C)C(=O)Nc2cccc(F)c2)Oc2cc(Br)ccc2S1(=O)=O	none (no result: ZTA counter, EBNA-1 inhibitor)
Cc1cccc(C=NNc2cc(C)c3cccc(C)c3n2)n1	none (no result: ZTA counter, EBNA-1 inhibitor)
Cc1cc(C(=O)O)ccc1-n1c(C)ccc1C	ZTA counter 55 (no result: ARFGAP1 inhibitor, ASAP1 GAP inh) | Zta DNA confirm 57 | EBNA-1 counter inactive
C#CCOCCOCCOCCNc1nc(N2CCN(C(=O)CCCCCCCCCCNC(=O)Cn3cc(CCCCCN)nn3)CC2)nc(N2CCN(C(=O)CCCCCCCCCCNC(=O)[C@H]([C@@H](C)CC)n3cc(CCCCN=C(N)N)nn3)CC2)n1	ZTA counter 61 (no result: ARFGAP1 inhibitor, ASAP1 GAP inh) | Zta DNA confirm 48 | EBNA-1 counter inactive
CCOC(=O)C1(Cc2ccccc2)CCN(Cc2cccn2-c2nccs2)CC1	ZTA counter 34 | Zta DNA confirm inactive | EBNA-1 counter inactive
CCN(CC)c1ccc(/C=C(\C#N)C(=O)NCc2ccco2)cc1	none
c1ccc(-n2ncc3c(N4CCN(c5ccccn5)CC4)nc(N4CCCCCC4)nc32)cc1	ZTA counter 40 | Zta DNA confirm inactive | EBNA-1 counter inactive
O=C(NCCCN1CCOCC1)c1ccc(Br)s1	none
C#CCOCCOCCOCCNc1nc(N2CCN(C(=O)CCCCCCCCCCNC(=O)[C@H]([C@@H](C)CC)n3cc(CCCCN=C(N)N)nn3)CC2)nc(N2CCN(C(=O)CCCCCCCCCCNC(=O)[C@H](CCCCN)n3cc(C)nn3)CC2)n1	ZTA counter 56 (no result: ARFGAP1 inhibitor, ASAP1 GAP inh) | Zta DNA confirm 68 | EBNA-1 counter inactive
CC(C)C[C@H](NC(=O)c1ccccc1)C(=O)N1CCC[C@H]1C(=O)NCc1ccccc1	none (no result: ZTA counter, EBNA-1 inhibitor)
Nc1c(C(=O)NCc2ccc(F)cc2)c2nc3ccccc3nc2n1CCCN1CCOCC1	ZTA counter 66 | Zta DNA confirm inactive | EBNA-1 counter inactive
COC(=O)[C@]12C[C@H](CC(=O)N3CCN(C(=O)c4ccco4)CC3)C(=O)N(Cc3ccccc3)C1=C[C@H](C(C)(C)C)O[C@@H]2C	none (no result: ZTA counter, EBNA-1 inhibitor)
COC(=O)C1=C(C)N(C)C(=NCc2ccccc2C(F)(F)F)NC1CCc1ccccc1 (configuration not stated)	none (no result: ZTA counter, EBNA-1 inhibitor)
CCN1CCN(C(=O)Cn2ncc3c([nH]c4ccccc43)c2=O)CC1	none
Cn1c(CCN2CCN(c3ccccn3)CC2)nc2cc(NC(=O)COc3ccc([N+](=O)[O-])cc3)ccc21	ZTA counter 38 | Zta DNA confirm inactive | EBNA-1 counter inactive
O=C(CSc1ncnc2c1oc1ccccc12)Nc1nccs1	none
CCOC(=O)c1c(NC(=O)Cn2nc(C(=O)O)c3ccccc3c2=O)sc(CC)c1C	ZTA counter 36 | Zta DNA confirm inactive | EBNA-1 counter inactive
Cc1ccc(C2c3c(n[nH]c3C(C)C)C(=O)N2c2ccccc2)cc1 (configuration not stated)	none (no result: ZTA counter, EBNA-1 inhibitor)
CN1CCc2c(sc3c2C(=O)NC(c2ccccn2)N3)C1 (configuration not stated)	ZTA counter 40 | Zta DNA confirm inactive | EBNA-1 counter inactive
C#CCOCCOCCOCCNc1nc(N2CCN(C(=O)CCCCCCCCCCNC(=O)[C@H]([C@@H](C)CC)n3cc(CCCCCN)nn3)CC2)nc(N2CCN(C(=O)CCCCCCCCCCNC(=O)[C@H]([C@@H](C)CC)n3cc(CCCCN=C(N)N)nn3)CC2)n1	ZTA counter 163 (no result: ARFGAP1 inhibitor, ASAP1 GAP inh) | Zta DNA confirm 55 | EBNA-1 counter inactive
N#Cc1c2c(c(NCc3ccco3)n3c1nc1ccccc13)CCC2	none
CC1=CC(C)(C)Nc2ccccc21	ZTA counter 39! | Zta DNA confirm inactive | EBNA-1 counter inactive
C#CCOCCOCCOCCNc1nc(N2CCN(C(=O)Cn3cc(CCCN=C(N)N)nn3)CC2)nc(N2CCN(C(=O)[C@H]([C@@H](C)CC)n3cc(CCCCN)nn3)CC2)n1	none
Nc1nnnn1/N=C/c1ccc(F)cc1	ZTA counter 52 | Zta DNA confirm inactive | EBNA-1 counter inactive
CCOC(=O)C1CCCN(C(=O)c2ccc(OC)cc2OC)CC1 (configuration not stated)	none (no result: ZTA counter, EBNA-1 inhibitor)
O=C(NCc1ccccc1)[C@H]1CCCN1C(=O)[C@H]1CCCN1C(=O)c1ccccc1	none (no result: ZTA counter, EBNA-1 inhibitor)
CN1CCCCC(NC(=O)c2cccc([N+](=O)[O-])c2)C1=O (configuration not stated)	none (no result: ZTA counter, EBNA-1 inhibitor)
O=C(NCc1ccccc1)[C@H]1CCCN1C(=O)[C@H]1CCCN1C(=O)c1ccc(F)cc1	none (no result: ZTA counter, EBNA-1 inhibitor)
COc1ccc(-c2nc(N)n(C(=O)c3cccs3)n2)cc1	ZTA counter 79 | Zta DNA confirm inactive | EBNA-1 counter inactive
O=C1CCCCC1CCS(=O)(=O)NCc1ccccc1 (configuration not stated)	none (no result: ZTA counter, EBNA-1 inhibitor)
O=c1c(Cl)c(Cl)cnn1Cc1ccccc1Cl	ZTA counter 34 | Zta DNA confirm inactive | EBNA-1 counter inactive
COc1ccc(-c2cc(NC(=O)Cc3c[nH]c4ccccc34)ccc2N(C)c2cccnc2)cc1F	none (no result: ZTA counter, EBNA-1 inhibitor)
Cc1cc(OCC(=O)NCc2cccnc2)c2c(C)c(C)c(=O)oc2c1	none
CC(C)=CCc1c2c(c3occ(-c4ccc(O)cc4)c(=O)c3c1O)C=CC(C)(C)O2	ZTA counter 35 | Zta DNA confirm inactive | EBNA-1 counter inactive
Cc1ccnc(OC(C(=O)O)C(OCCc2ccccc2)(c2ccccc2)c2ccccc2)n1 (configuration not stated)	none
CCc1nc(SCC(=O)Nc2nccs2)c2oc3ccccc3c2n1	ZTA counter 42 | Zta DNA confirm 38 | EBNA-1 counter inactive
O=Cc1ccc(/C=C2\c3ccccc3C(=O)N2c2ccccc2)o1	none (no result: ZTA counter, EBNA-1 inhibitor)
NC(=O)c1ccc(NC(=O)CSc2nnc(-c3ccc4c(c3)OCO4)o2)cc1	ZTA counter 35 (no result: EBNA-1 inhibitor) | Zta DNA confirm inactive | EBNA-1 counter inactive

Screening data from PubChem.
